Results reported in ChEMBL document CHEMBL1122739, “Potential inhibitors of nucleotide biosynthesis. 2. Halomethyl ketone derivatives of pyrimidine nucleosides” (J Med Chem, 1984).
pIC50: −log10 of the molar value.

Key:
[1] = Ratio of the cytotoxic concentrations (I50''s) against H.Ep.-2 and L1210 cells.; format: functional
HEp-2 = experiment: Concentration that produces 50 % inhibition of cloning of H.Ep.-2 cells in suspension culture, over a 12-day period; format: functional, cell-based; details: Homo sapiens, HEp-2, 288 h; read-out: I50
Procedure, shortened: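 H.Ep.-2 cells tested by cloning over a 12-day period. I50 is the concentration giving 50% inhibition of colony formation relative to untreated control growth.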

[2] = Half-life period determined in water at room temperature.; format: ADME
Mus musculus [3] = experiment: Activity against P388 leukemia was determined in vivo. The percent increase in life span at a compound dose of 50 mg/kg.; format: functional
Procedure, shortened: (§1)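 P388 leukemia in vivo; dosing given as a single injection on days 1-5. Read-out is the percent increase in life span relative to untreated controls.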

L1210 = experiment: Concentration that produces 50 % inhibition of proliferation of L1210 cells in suspension culture in 48 h,; format: functional, cell-based; details: Mus musculus, L1210, 48 h; read-out: I50
Procedure, shortened: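 L1210 cells grown in suspension culture for 48 h with compound. I50 is the concentration giving 50% inhibition of proliferation relative to control growth.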

[4] = Ratio of the cytotoxic concentrations (I50's) against H.Ep.-2 and L1210 cells.; format: functional
Mus musculus [5] = experiment: Activity against P388 leukemia was determined in vivo. The percent increase in life span at a compound dose of 25 mg/kg.; format: functional; procedure, shortened: as §1
Mus musculus [6] = experiment: Activity against P388 leukemia was determined in vivo. The percent increase in life span at a compound dose of 12.5 mg/kg.; format: functional; procedure, shortened: as §1
Mus musculus [7] = experiment: Activity against P388 leukemia was determined in vivo. The percent increase in life span at a compound dose of 200 mg/kg.; format: functional; procedure, shortened: as §1
Mus musculus [8] = experiment: Activity against P388 leukemia was determined in vivo. The percent increase in life span at a compound dose of 100 mg/kg.; format: functional; procedure, shortened: as §1

Compound Cc1cn(C2CC(O)C(CNC(=O)c3ccc(C(=O)CBr)cc3)O2)c(=O)[nH]c1=O (stereo not given) has a Ratio [1] of 15, a pIC50 (HEp-2) of less than 4.40 and a half-life [2] of 1 h. For the same compound, the ILS at 50 mg/kg (Mus musculus [3]) was 15% and the pIC50 (L1210) was less than 4.15.

Work on Cc1cn(C2CC(O)C(CCC(=O)CCl)O2)c(=O)[nH]c1=O (stereo not given) yielded a Ratio [4] of 10, a pIC50 (HEp-2) of 4.60 and a half-life [2] greater than 52 h. The ILS at 50 mg/kg (Mus musculus [3]) was 10% and the pIC50 (L1210) was 4.18.

Work on Cc1cn(C2CC(O)C(CCC(=O)CI)O2)c(=O)[nH]c1=O (stereo not given) yielded a Ratio [1] of 16, an ILS at 25 mg/kg (Mus musculus [5]) of 16% and a pIC50 (HEp-2) of 4.77. It also gave a half-life [2] of 4 h and a pIC50 (L1210) of 4.70.

With Cc1cn(C2CC(O)C(CCC(=O)CBr)O2)c(=O)[nH]c1=O (stereo not given) the Ratio [1] was 16, the pIC50 (HEp-2) was 4.26 and the half-life [2] was 1.8 h. It also gave an ILS at 12.5 mg/kg (Mus musculus [6]) of 16% and a pIC50 (L1210) of 3.96.

Work on Cc1cn(C2CC(O)C(C(=O)Nc3ccc(C(=O)CBr)cc3)O2)c(=O)[nH]c1=O (stereo not given) yielded a Ratio [1] of 38, a pIC50 (HEp-2) of 4.92 and a half-life [2] of 4 h. It also gave an ILS at 200 mg/kg (Mus musculus [7]) of 38% and a pIC50 (L1210) of 5.22.

Cc1cn(C2CC(O)C(C(=O)Nc3ccc(C(=O)CCl)cc3)O2)c(=O)[nH]c1=O (stereo not given) showed a Ratio [1] of 14, an ILS at 100 mg/kg (Mus musculus [8]) of 14% and a pIC50 (HEp-2) of 4.52. The half-life [2] was greater than 52 h and the pIC50 (L1210) was 4.55.

With Cc1cn(C2CC(O)C(C(=O)Nc3ccc(C(=O)CI)cc3)O2)c(=O)[nH]c1=O (stereo not given) the Ratio [1] was 5, the ILS at 25 mg/kg (Mus musculus [5]) was 5% and the pIC50 (HEp-2) was 4.54. The half-life [2] was 13 h and the pIC50 (L1210) was 5.10.
